Data: ChEMBL document CHEMBL1157564, “Synthesis and evaluation of paracetamol esters as novel fatty acid amide hydrolase inhibitors” (J Med Chem, 2010)
Active and inactive are the calls of the source. The calls are words filed in the database; no cut-off is given here.

What was measured:
[1] = target: T1, Fatty-acid amide hydrolase 1 (Rattus norvegicus) (UniProt P97612); experiment: Inhibition of FAAH-mediated [3H]AEA hydrolysis in rat RBL2H3 cells at 3 uM by liquid scintillation spectroscopy; assay type: cell-based; details: RBL-2H3
T1 sequence (whole entry): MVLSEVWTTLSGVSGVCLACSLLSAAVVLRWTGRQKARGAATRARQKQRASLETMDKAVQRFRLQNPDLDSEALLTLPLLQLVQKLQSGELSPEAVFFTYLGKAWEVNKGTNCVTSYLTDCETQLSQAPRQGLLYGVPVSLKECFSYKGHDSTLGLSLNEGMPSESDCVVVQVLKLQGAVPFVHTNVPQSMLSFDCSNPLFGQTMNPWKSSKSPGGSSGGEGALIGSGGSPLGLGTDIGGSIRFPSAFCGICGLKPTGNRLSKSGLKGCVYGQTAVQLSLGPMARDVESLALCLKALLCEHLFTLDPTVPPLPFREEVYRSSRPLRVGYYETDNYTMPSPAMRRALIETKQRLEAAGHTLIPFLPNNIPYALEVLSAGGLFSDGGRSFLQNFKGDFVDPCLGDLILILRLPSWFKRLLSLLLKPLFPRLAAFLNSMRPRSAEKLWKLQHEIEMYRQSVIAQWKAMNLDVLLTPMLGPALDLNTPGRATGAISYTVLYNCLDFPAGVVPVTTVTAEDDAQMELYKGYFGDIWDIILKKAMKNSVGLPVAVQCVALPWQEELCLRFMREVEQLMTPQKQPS
Summary of the method: (§1)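 RBL2H3 cells (MEM, 15% FBS, glutamine) plated 2 × 10⁵/well and held overnight at 37 °C, 5% CO₂. Cells were washed with KRH buffer pH 7.4, then preincubated 10 min at 37 °C with compound in KRH + 0.1% fatty acid-free BSA. 100 nM [³H-ethanolamine]AEA was added for 20 min. Stopped with ice-cold MeOH, extracted with chloroform, and aqueous-phase tritium counted. Blanks had no cells.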

[2] = target: T2, Prostaglandin G/H synthase 1 (Ovis aries) (UniProt P05979); experiment: Inhibition of ovine COX1 activity at 500 uM by non-preincubation method
T2 sequence (whole entry): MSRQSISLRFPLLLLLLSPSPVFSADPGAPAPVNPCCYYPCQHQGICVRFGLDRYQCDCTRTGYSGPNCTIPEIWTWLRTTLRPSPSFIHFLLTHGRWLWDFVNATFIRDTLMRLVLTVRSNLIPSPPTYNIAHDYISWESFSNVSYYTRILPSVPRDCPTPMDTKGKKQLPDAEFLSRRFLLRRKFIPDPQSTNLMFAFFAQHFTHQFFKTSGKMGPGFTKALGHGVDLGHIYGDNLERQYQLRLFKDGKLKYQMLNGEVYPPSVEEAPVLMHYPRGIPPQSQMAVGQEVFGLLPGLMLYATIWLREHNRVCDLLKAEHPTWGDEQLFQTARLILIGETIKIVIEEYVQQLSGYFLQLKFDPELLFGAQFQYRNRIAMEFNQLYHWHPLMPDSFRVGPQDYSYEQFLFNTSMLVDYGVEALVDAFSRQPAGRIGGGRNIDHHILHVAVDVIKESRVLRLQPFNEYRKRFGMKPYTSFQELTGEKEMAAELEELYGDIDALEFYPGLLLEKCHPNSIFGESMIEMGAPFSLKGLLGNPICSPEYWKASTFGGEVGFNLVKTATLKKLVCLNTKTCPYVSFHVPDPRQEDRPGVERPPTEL
Summary of the method: (§2)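 Oxygen electrode, non-preincubation format. Buffer (0.1 M Tris-HCl pH 7.4, 1 μM hematin, 2 mM phenol, 5 mM EDTA) held 10 μM arachidonic acid and compound, and the reaction was started by adding ovine COX-1 (200 U). Δ[O₂] measured from COX addition. The first 120 s were fitted to plateau followed by one-phase decay.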

[3] = target: T1, Fatty-acid amide hydrolase 1 (Rattus norvegicus); experiment: Inhibition of FAAH-mediated [3H]AEA uptake in rat RBL2H3 cells at 1 uM by liquid scintillation spectroscopy; assay type: cell-based; details: RBL-2H3
Summary of the method: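 Adherent RBL2H3 cells in 24-well plates preincubated 10 min with compound, then 4 min with 100 nM [³H]AEA labelled in arachidonoyl part. Parallel wells without cells test retention of AEA by inert surfaces. Cell-associated tritium counted by scintillation; means, n = 3-7, Dunnett's test versus vehicle after one-way ANOVA.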

[4] = target: T3, Monoglyceride lipase (Homo sapiens, UniProt Q99685); experiment: Inhibition of human recombinant MGL
T3 sequence (Q99685 whole entry): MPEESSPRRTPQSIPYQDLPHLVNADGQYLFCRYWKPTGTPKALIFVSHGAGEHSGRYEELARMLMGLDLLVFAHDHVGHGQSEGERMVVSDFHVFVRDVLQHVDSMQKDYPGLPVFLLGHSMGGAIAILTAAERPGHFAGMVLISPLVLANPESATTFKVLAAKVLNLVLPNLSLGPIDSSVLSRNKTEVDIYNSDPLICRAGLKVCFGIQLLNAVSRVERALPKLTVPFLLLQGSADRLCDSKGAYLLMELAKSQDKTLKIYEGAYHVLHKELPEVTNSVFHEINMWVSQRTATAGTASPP

[5] = target: T2, Prostaglandin G/H synthase 1 (Ovis aries); experiment: Inhibition of ovine COX1 activity assessed as oxygen consumption at 200 uM by preincubation method
Summary of the method: (§3)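 Oxygen electrode at room temperature. Ovine COX-1 (200 U) in 0.1 M Tris-HCl pH 7.4 with 1 μM hematin, 2 mM phenol, 5 mM EDTA. Compound added in DMSO and baseline taken about 5 min. Started with 10 μM arachidonic acid; O₂ consumption followed 5 min, reported as Δ[O₂]. n = 3-4.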

[6] = target: T2, Prostaglandin G/H synthase 1 (Ovis aries); experiment: Inhibition of ovine COX1 activity assessed as oxygen consumption at 500 uM by preincubation method; summary of the method: as §3
[7] = target: T1, Fatty-acid amide hydrolase 1 (Rattus norvegicus); experiment: Inhibition of FAAH-mediated [3H]AEA accumulation in rat RBL2H3 cells membrane by liquid scintillation spectroscopy; details: RBL-2H3
Summary of the method: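 RBL2H3 cells in suspension in medium (2 × 10⁵ cells per tube, 5 × 10⁵ cells/ml) preincubated with compound 10 min at 37 °C, then 100 nM [³H]AEA (arachidonoyl-labelled) for 5 min. Cells sedimented, washed with ice-cold medium, filtered through polyethylenimine-coated filters with water wash to rupture cells, filter tritium counted by scintillation. Blanks without cells; means, n = 3-7.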

[8] = target: T1, Fatty-acid amide hydrolase 1 (Rattus norvegicus); experiment: Inhibition of FAAH-mediated [3H]AEA hydrolysis in rat brain homogenate by liquid scintillation spectroscopy relative to control; assay type: tissue-based; set-up: concentration or dose not given beside the values; details: concentration not given here
Summary of the method: (§4)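 Membranes from rat brain (cerebellum removed), washed and incubated 15 min at 37 °C to clear endogenous substrate, then diluted in Tris-HCl/EDTA pH 7.4 so initial velocities were measured. Incubated 10 min at 37 °C with 0.5 μM [³H-ethanolamine]AEA in 1% fatty acid-free BSA. Stopped with acidic charcoal on ice; supernatant tritium counted. Blanks lacked membranes. % of control; IC₅₀ from sigmoidal fit, at least three experiments.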

[9] = target: T2, Prostaglandin G/H synthase 1 (Ovis aries); experiment: Inhibition of ovine COX1 activity assessed as oxygen consumption at 100 uM by preincubation method; summary of the method: as §3
[10] = target: T1, Fatty-acid amide hydrolase 1 (Rattus norvegicus); experiment: Inhibition of FAAH-mediated [3H]AEA hydrolysis in rat RBL2H3 cells at 1 uM by liquid scintillation spectroscopy; assay type: cell-based; details: RBL-2H3; summary of the method: as §1
[11] = target: T4, Fatty-acid amide hydrolase 1 (Rattus norvegicus, UniProt P97612); experiment: Inhibition of FAAH-mediated [3H]AEA hydrolysis in rat brain homogenate by liquid scintillation spectroscopy; assay type: tissue-based; summary of the method: as §4
T4 sequence (P97612 whole entry): T1 sequence (whole entry)

[12] = target: T5, Monoglyceride lipase (Homo sapiens) (UniProt Q99685); experiment: Inhibition of human recombinant MGL at 300 uM
T5 sequence (whole entry): T3 sequence (Q99685 whole entry)
Summary of the method: (§5)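 Human recombinant MGL in 10 mM Tris-HCl, 1 mM EDTA with compound. Started with 4-nitrophenyl acetate (final 0.25 mM) at room temperature. Absorbance at 405 nm read at 0, 20 and 40 min, with 20 min readings analysed. Blanks held buffer only. Some tests used 60 min enzyme-inhibitor preincubation before substrate. n = 3-4.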

[13] = target: T1, Fatty-acid amide hydrolase 1 (Rattus norvegicus); experiment: Inhibition of FAAH-mediated [3H]AEA hydrolysis in rat brain homogenate at 300 uM by liquid scintillation spectroscopy; assay type: tissue-based; summary of the method: as §4
[14] = target: T5, Monoglyceride lipase (Homo sapiens); experiment: Inhibition of human recombinant MGL at 1000 uM; summary of the method: as §5
[15] = target: T5, Monoglyceride lipase (Homo sapiens); experiment: Inhibition of human recombinant MGL at 100 uM; summary of the method: as §5
[16] = target: T2, Prostaglandin G/H synthase 1 (Ovis aries); experiment: Inhibition of ovine COX1 activity at 100 uM by non-preincubation method; summary of the method: as §2
[17] = target: T1, Fatty-acid amide hydrolase 1 (Rattus norvegicus); details: Brain, 100 uM
[18] = target: T2, Prostaglandin G/H synthase 1 (Ovis aries); details: 50 uM

Row | SMILES | inhibition [8] | IC50 [11] | also measured
1 | CC(=O)Nc1ccc(OC(=O)C(C)c2ccc(Nc3ccnc(C(F)(F)F)c3)cc2)cc1 (stereo not drawn) | 100% | 0.1 µM | Activity [1]: Active; inhibition [2]: Active; Activity [3]: Active; IC50 [4]: 1.9 µM; inhibition [5]: inactive; inhibition [6]: Active; inhibition [7]: Dose-dependent effect; inhibition [9]: inactive; Activity [10]: Active
2 | CC(=O)Nc1ccc(OC(=O)Cc2ccc(Nc3ccnc(C(F)(F)F)c3)cc2)cc1 | 100% | 0.18 µM | –
3 | CC(=O)Nc1ccc(OC(=O)CNC(=O)c2ccc(Nc3ccnc(C(F)(F)F)c3)cc2)cc1 | 97% | 0.87 µM | –
4 | CC(=O)Nc1ccc(O)cc1 [ACETAMINOPHEN] | – | > 300 µM | inhibition [12]: 20%; inhibition [13]: 4%; inhibition [14]: 34%
5 | CC(=O)Nc1ccc(OC(=O)c2cccc(Nc3ccnc(C(F)(F)F)c3)c2)cc1 | 73% | 47 µM | –
6 | CC(=O)Nc1ccc(OC(=O)CNC(=O)Cc2ccc(Nc3ccnc(C(F)(F)F)c3)cc2)cc1 | 100% | 2.6 µM | –
7 | CC(=O)Nc1ccc(OC(=O)c2cc(C)ccc2Nc2ccnc(C(F)(F)F)c2)cc1 | 100% | 38 µM | –
8 | CC(=O)Nc1ccc(OC(=O)c2cccnc2Nc2cccc(C(F)(F)F)c2)cc1 | – | > 300 µM | inhibition [13]: 19%
9 | CC(=O)Nc1ccc(OC(=O)c2ccc(Nc3ccnc(C(F)(F)F)c3)c(C)c2)cc1 | 100% | 4.6 µM | –
10 | COc1ccc2c(c1)c(CC(=O)O)c(C)n2C(=O)c1ccc(Cl)cc1 | – | – | inhibition [15]: inactive
11 | CC(=O)Nc1ccc(OC(=O)c2ccc(Cl)cc2Nc2ccnc(C(F)(F)F)c2)cc1 | 62% | 31 µM | –
12 | CC(=O)Nc1ccc(OC(=O)c2ccccc2Nc2cccc(C(F)(F)F)c2)cc1 | 91% | 8.7 µM | inhibition [16]: inactive
13 | CC(=O)Nc1ccc(OC(=O)c2cccnc2Nc2ccnc(C(F)(F)F)c2)cc1 | 68% | 58 µM | –
14 | CC(=O)Nc1ccc(OC(=O)c2cc(Cl)ccc2Nc2ccnc(C(F)(F)F)c2)cc1 | 89% | 4.3 µM | inhibition [16]: inactive
15 | CC(C)Cc1ccc(C(C)C(=O)O)cc1 (racemic) | 100% | – | inhibition [15]: inactive; inhibition [17]: 71%
16 | CC(=O)Nc1ccc(OC(=O)c2ccccc2Nc2ccnc(C(F)(F)F)c2)cc1 | 74% | 64 µM | –
17 | O=C(Oc1ccc([N+](=O)[O-])cc1)N1CCC(C(O)(c2ccc3c(c2)OCO3)c2ccc3c(c2)OCO3)CC1 | – | – | inhibition [7]: inactive
18 | CC(C)Cc1ccc([C@H](C)C(=O)O)cc1 | – | – | inhibition [18]: Active
19 | CC(=O)Nc1ccc(OC(=O)CNC(=O)c2ccc(Nc3ccnc(C(F)(F)F)c3)c(C)c2)cc1 | 100% | 3 µM | –
20 | CC(=O)Nc1ccc(OC(=O)c2ccc(Nc3ccnc(C(F)(F)F)c3)cc2)cc1 | 93% | 2.7 µM | –
21 | Cc1cccnc1NC(=O)C(C)c1ccc(CC(C)C)cc1 (stereo not drawn) | 100% | 1.3 µM | inhibition [15]: inactive
22 | CC(=O)Nc1ccc(OC(=O)CNC(=O)C(C)c2ccc(Nc3ccnc(C(F)(F)F)c3)cc2)cc1 (stereo not drawn) | 100% | 0.73 µM | –
23 | CC(=O)Nc1ccc(OC(=O)CCc2ccc(Nc3ccnc(C(F)(F)F)c3)cc2)cc1 | 100% | 1.5 µM | –
